# Experimental data reported in ChEMBL document CHEMBL1275519, “In vivo pharmacodynamics of ceftobiprole against multiple bacterial pathogens in murine thigh and lung infection models” (Antimicrob Agents Chemother, 2008).
# Assays:
# [1] = T>MIC in Streptococcus pneumoniae ATCC 10813 infected CD1 neutropenic mouse at static dose of 0.180 mg/kg, sc administered every 6 hrs; type: functional; settings: dose 0.18 mg/kg; route subcutaneous
# Outline: (§1)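 Neutropenic mice (cyclophosphamide i.p. 150 and 100 mg/kg, 4 and 1 days pre-infection) given 0.1 ml thigh inoculum (1:10 dilution of 10^8 CFU/ml), then treated from 2 h post-infection for 24 h with s.c. ceftobiprole medocaril (0.010–160 mg/kg) at varied intervals. Thigh CFU plated from homogenates. Static dose came from a sigmoid Hill model, and T>MIC was estimated from mouse PK and MIC.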
# [2] = tested on: Klebsiella pneumoniae; assay: Antimicrobial activity against Klebsiella pneumoniae ATCC 43816 by broth dilution method; type: functional
# Outline: (§2)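 Ceftobiprole MIC determined by CLSI (NCCLS) broth microdilution.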
# [3] = T>MIC in methicillin-resistant Staphylococcus aureus WIS-1 infected CD1 neutropenic mouse at static dose of 16.1 mg/kg, sc administered every 6 hrs; type: functional; settings: route subcutaneous
# [4] = T>MIC in Streptococcus pneumoniae CDC-145 infected CD1 neutropenic mouse at 2-log kill dose of 3.27 mg/kg, sc administered every 6 hrs; type: functional; settings: route subcutaneous
# [5] = T>MIC in Enterobacter cloacae 4567 infected CD1 neutropenic mouse at 2-log kill dose of 4.67 mg/kg, sc administered every 3 hrs; type: functional; settings: route subcutaneous
# [6] = Half life in CD1 neutropenic mouse with bacterial infection in thigh at 40 mg/kg, sc; type: ADME, organism-based; parameters: dose 40 mg/kg, route subcutaneous; settings: in vivo
# Outline: (§3)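 Neutropenic thigh-infected mice (cyclophosphamide i.p. 150 mg/kg day −4, 100 mg/kg day −1) given single s.c. ceftobiprole medocaril doses; two groups of three mice per dose bled retro-orbitally at 0.5–6 h, each animal 3–4 times. Total serum drug measured by agar diffusion bioassay with E. coli NIH-J (linear 0.25–256 μg/ml). Cmax, t1/2 and AUC from one-compartment model.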
# [7] = tested on: Streptococcus pneumoniae; assay: Antimicrobial activity against Streptococcus pneumoniae ATCC 10813 by broth dilution method; type: functional; outline: as §2
# [8] = T>MIC in Streptococcus pneumoniae CDC 1329 infected CD1 neutropenic mouse at static dose of 2.93 mg/kg, sc administered every 6 hrs; type: functional; settings: route subcutaneous; outline: as §1
# [9] = tested on: Enterobacter cloacae; assay: Antimicrobial activity against Enterobacter cloacae 2249 by broth dilution method; type: functional; outline: as §2
# [10] = AUC in CD1 neutropenic mouse with bacterial infection in thigh at 40 mg/kg, sc; type: ADME, organism-based; parameters: dose 40 mg/kg, route subcutaneous; settings: plasma; outline: as §3
# [11] = T>MIC in Enterobacter cloacae 2249 infected CD1 neutropenic mouse at static dose of 22.2 mg/kg, sc administered every 3 hrs; type: functional; settings: route subcutaneous; outline: as §1
# [12] = T>MIC in Staphylococcus aureus ATCC 29213 infected CD1 neutropenic mouse at 2-log kill dose of 15.4 mg/kg, sc administered every 6 hrs; type: functional; settings: route subcutaneous
# [13] = tested on: Staphylococcus aureus; assay: Antimicrobial activity against Staphylococcus aureus ATCC 29213 by broth dilution method; type: functional
# Outline: (§4)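 Ceftobiprole MIC by broth microdilution per Clinical and Laboratory Standards Institute (formerly NCCLS) methods, using ceftobiprole standard powder.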
# [14] = AUC in CD1 neutropenic mouse with bacterial infection in thigh at 10 mg/kg, sc; settings: plasma
# [15] = T>MIC in Streptococcus pneumoniae CDC 673 infected CD1 neutropenic mouse at static dose of 6.68 mg/kg, sc administered every 6 hrs; type: functional; settings: route subcutaneous; outline: as §1
# [16] = tested on: Streptococcus pneumoniae; assay: Antimicrobial activity against Streptococcus pneumoniae MNO-418 by broth dilution method; type: functional; outline: as §4
# [17] = tested on: Streptococcus pneumoniae; assay: Antimicrobial activity against Streptococcus pneumoniae CDC 1329 by broth dilution method; type: functional; outline: as §2
# [18] = T>MIC in Staphylococcus aureus ATCC Smith infected CD1 neutropenic mouse at 2-log kill dose of 9.60 mg/kg, sc administered every 6 hrs; type: functional; settings: dose 9.6 mg/kg; route subcutaneous
# [19] = tested on: Staphylococcus aureus; assay: Antimicrobial activity against methicillin-resistant Staphylococcus aureus WIS-1 by broth dilution method; type: functional; outline: as §4
# [20] = T>MIC in Escherichia coli ATCC 25922 infected CD1 neutropenic mouse at 2-log kill dose of 42.4 mg/kg, sc administered every 6 hrs; type: functional; settings: route subcutaneous
# [21] = Cmax in CD1 neutropenic mouse with bacterial infection in thigh at 10 mg/kg, sc; settings: in vivo
# [22] = Cmax in CD1 neutropenic mouse with bacterial infection in thigh at 160 mg/kg, sc; type: ADME, organism-based; parameters: dose 160 mg/kg, route subcutaneous; settings: in vivo; outline: as §3
# [23] = T>MIC in Streptococcus pneumoniae CDC-145 infected CD1 neutropenic mouse at static dose of 0.956 mg/kg, sc administered every 6 hrs; type: functional; settings: route subcutaneous; outline: as §1
# [24] = AUC in CD1 neutropenic mouse with bacterial infection in thigh at 160 mg/kg, sc; type: ADME, organism-based; parameters: dose 160 mg/kg, route subcutaneous; settings: plasma; outline: as §3
# [25] = T>MIC in methicillin-resistant Staphylococcus aureus 11888 infected CD1 neutropenic mouse at static dose of 22.6 mg/kg, sc administered every 6 hrs; type: functional; settings: route subcutaneous
# [26] = T>MIC in Staphylococcus aureus ATCC 33591 infected CD1 neutropenic mouse at 2-log kill dose of 15.3 mg/kg, sc administered every 6 hrs; type: functional; settings: route subcutaneous
# [27] = tested on: Streptococcus pneumoniae; assay: Antimicrobial activity against Streptococcus pneumoniae CDC 145 by broth dilution method; type: functional; outline: as §2
# [28] = T>MIC in Streptococcus pneumoniae MNO-418 infected CD1 neutropenic mouse at static dose of 0.238 mg/kg, sc administered every 6 hrs; type: functional; settings: route subcutaneous; outline: as §1
# [29] = T>MIC in Klebsiella pneumoniae infected CD1 neutropenic mouse at 2-log kill dose of 43.8 mg/kg, sc administered every 6 hrs; type: functional; settings: route subcutaneous
# [30] = T>MIC in Pseudomonas aeruginosa ATCC 27853 infected CD1 neutropenic mouse at 2-log kill dose of 110 mg/kg, sc administered every 3 hrs; type: functional; settings: route subcutaneous
# [31] = tested on: Staphylococcus aureus; assay: Antimicrobial activity against methicillin-resistant Staphylococcus aureus 12248 by broth dilution method; type: functional; outline: as §4
# [32] = T>MIC in Staphylococcus aureus ATCC 33591 infected CD1 neutropenic mouse at static dose of 7.91 mg/kg, sc administered every 6 hrs; type: functional; settings: route subcutaneous; outline: as §1
# [33] = T>MIC in Streptococcus pneumoniae CDC 673 infected CD1 neutropenic mouse at 2-log kill dose of 29 mg/kg, sc administered every 6 hrs; type: functional; settings: route subcutaneous
compound,measurement,setting,value
Nc1nc(/C(=N/O)C(=O)N[C@@H]2C(=O)N3C(C(=O)O)=C(/C=C4\CCN([C@@H]5CCNC5)C4=O)CS[C@H]23)ns1 [CEFTOBIPROLE],fT>MIC,[1],19.4%
same,MIC,[2],0.06 µg/mL
same,fT>MIC,[3],25%
same,fT>MIC,[4],23%
same,fT>MIC,[5],40.9%
same,half-life,[6],19.8 min
same,MIC,[7],0.03 µg/mL
same,fT>MIC,[8],22.2%
same,MIC,[9],2 µg/mL
same,AUC,[10],27800 ng·h/mL
same,fT>MIC,[11],44.6%
same,fT>MIC,[12],29.9%
same,MIC,[13],0.5 µg/mL
same,AUC at 10 mg/kg,[14],5850 ng·h/mL
same,fT>MIC,[15],18.5%
same,MIC,[16],0.015 µg/mL
same,MIC,[17],0.25 µg/mL
same,fT>MIC,[18],25.9%
same,MIC,[19],1 µg/mL
same,fT>MIC,[20],57.8%
same,Cmax,[21],10.8 µg/mL
same,Cmax,[22],144 µg/mL
same,fT>MIC,[23],15.2%
same,AUC,[24],213000 ng·h/mL
same,fT>MIC,[25],22.5%
same,fT>MIC,[26],24.4%
same,MIC,[27],0.25 µg/mL
same,fT>MIC,[28],21.3%
same,fT>MIC,[29],59.2%
same,fT>MIC,[30],98.8%
same,MIC,[31],2 µg/mL
same,fT>MIC,[32],19.1%
same,fT>MIC,[33],29.7%
